The text below walks through data of ChEMBL document CHEMBL1144493, “Synthesis and biological evaluation of dihydrofuran-fused perhydrophenanthrenes as a new anti-influenza agent having novel structural characteristic” (Bioorg Med Chem, 2007).

Data set [1] relates to Influenza A virus. Briefly: Antiviral activity against influenza A virus A/USSR/92/77 (H1N1) at 100 uM. It counts as functional, organism-based. In a few lines: (§1)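 PBS-washed confluent MDCK monolayers were inoculated with virus in serum-free MEM and adsorbed for 45 min at room temperature. They were then cultured in agar medium with drug at 100 µM or 1% DMSO as control. Results are percent of control, mean ± SD of three experiments. Drug stocks were in DMSO, final DMSO <1%.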

The test system of data set [2] is Influenza A virus. Nature of the data set: Antiviral activity against influenza virus A virus A/PR/8/34 (H1N1) at 100 uM. It counts as functional, organism-based. The essentials:
as §1

The test system of data set [3] is Influenza A virus. Briefly: Anti-influenza activity against influenza A virus A/Aichi/2/68 in MDCK cells administered at 100 uM within 1 hrs post infection. The data set is classed as functional, organism-based. In a few lines: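 MDCK cells were infected with A/Aichi/2/68 (H3N2) under drug-free conditions and then given drug at 100 µM after delays of 0–10 h at 37 °C. The paper describes a one-step growth design at MOI 5 PFU/cell with 1-h drug treatment. Virus yield was measured by plaque titration after 24 h total, as % of 1% DMSO control, mean ± SD of three experiments.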

Data set [4] deals with Influenza A virus. Briefly: Inhibition of influenza A virus A/Aichi/2/68 virus proliferation in MDCK cells. The data set is classed as functional, organism-based.
For data set [5], the system named is Influenza B virus. Briefly: Antiviral activity against influenza B virus B/Singapore/222/79 at 100 uM. It counts as functional. In a few lines: as §1
The subject of data set [6] is Influenza A virus. Nature of the data set: Antiviral activity against influenza A virus A/NWS/33 (H1N1) at 100 uM. It counts as functional, organism-based. The essentials: as §1
The next data set relates to MDCK. Briefly: Cytotoxicity against MDCK cells at 100 uM by MTT assay. It counts as cell-based, Canis lupus familiaris. Particulars: dog. The essentials: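 Subconfluent MDCK cells (10⁴ cells/well) were exposed for 24 h to compound at 100 or 200 µM in MEM with 2% FBS; control was 1% DMSO. MTT was then added and OD read at 570 nm. Values are mean ± SD of three measurements.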

Data set [7] deals with Influenza A virus. Nature of the data set: Inhibition of influenza A virus A/Aichi/2/68 proliferation in MDCK cells at 10 uM relative to control. On the set-up: scale not given: the % may be the effect or the level left. The data set is classed as functional.
Data set [8] deals with Influenza B virus. Nature of the data set: Antiviral activity against influenza B virus B/Lee at 100 uM. It counts as functional, organism-based. The essentials: as §1

Active and inactive are the calls of the source. The rule behind the calls is not given here.

On to `N#C[C@]12CCC3(OCCO3)C3=CO[C@H](Cc4cc(OC(F)(F)F)ccc41)[C@@H]32`, for which the result with Influenza A virus [1], with Influenza A virus [2], in the data set with Influenza A virus [3], in the data set on Influenza B virus [5], with Influenza A virus [6] and with Influenza B virus [8] was Active. Moreover, the Activity entry with Influenza A virus [4] is “Dose-dependent effect”; in the data set with MDCK, “Not Active”; with Influenza A virus [7] it was 30%.

For the compound `CC(C)C(Oc1ccc2c(c1)C[C@H]1OC=C3[C@H]1[C@@]2(C#N)CCCC31OCCO1)(C(C)C)C(C)C`, the outcome with Influenza A virus [1], in the data set on Influenza A virus [2], with Influenza B virus [5], with Influenza A virus [6] and in the data set with Influenza B virus [8] was Active. Also, the Activity result is “Dose-dependent effect” in the data set with Influenza A virus [4], “Not Active” with MDCK and 30% in the data set on Influenza A virus [7].
